Measurements reported in ChEMBL document CHEMBL4028826, “Virtual screen to NMR (VS2NMR): Discovery of fragment hits for the CBP bromodomain” (Bioorg Med Chem Lett, 2017).

How the values were obtained:
CREB-binding protein [1] = biological target: T1, CREB-binding protein (Homo sapiens, UniProt Q92793); test: Residual binding of human CBP expressed in Escherichia coli to histone H4 tetraacetylated peptide at 0.5 mM by Alphascreen assay relative to control
Target sequence in this assay (Q92793 2-2442 limits assumed): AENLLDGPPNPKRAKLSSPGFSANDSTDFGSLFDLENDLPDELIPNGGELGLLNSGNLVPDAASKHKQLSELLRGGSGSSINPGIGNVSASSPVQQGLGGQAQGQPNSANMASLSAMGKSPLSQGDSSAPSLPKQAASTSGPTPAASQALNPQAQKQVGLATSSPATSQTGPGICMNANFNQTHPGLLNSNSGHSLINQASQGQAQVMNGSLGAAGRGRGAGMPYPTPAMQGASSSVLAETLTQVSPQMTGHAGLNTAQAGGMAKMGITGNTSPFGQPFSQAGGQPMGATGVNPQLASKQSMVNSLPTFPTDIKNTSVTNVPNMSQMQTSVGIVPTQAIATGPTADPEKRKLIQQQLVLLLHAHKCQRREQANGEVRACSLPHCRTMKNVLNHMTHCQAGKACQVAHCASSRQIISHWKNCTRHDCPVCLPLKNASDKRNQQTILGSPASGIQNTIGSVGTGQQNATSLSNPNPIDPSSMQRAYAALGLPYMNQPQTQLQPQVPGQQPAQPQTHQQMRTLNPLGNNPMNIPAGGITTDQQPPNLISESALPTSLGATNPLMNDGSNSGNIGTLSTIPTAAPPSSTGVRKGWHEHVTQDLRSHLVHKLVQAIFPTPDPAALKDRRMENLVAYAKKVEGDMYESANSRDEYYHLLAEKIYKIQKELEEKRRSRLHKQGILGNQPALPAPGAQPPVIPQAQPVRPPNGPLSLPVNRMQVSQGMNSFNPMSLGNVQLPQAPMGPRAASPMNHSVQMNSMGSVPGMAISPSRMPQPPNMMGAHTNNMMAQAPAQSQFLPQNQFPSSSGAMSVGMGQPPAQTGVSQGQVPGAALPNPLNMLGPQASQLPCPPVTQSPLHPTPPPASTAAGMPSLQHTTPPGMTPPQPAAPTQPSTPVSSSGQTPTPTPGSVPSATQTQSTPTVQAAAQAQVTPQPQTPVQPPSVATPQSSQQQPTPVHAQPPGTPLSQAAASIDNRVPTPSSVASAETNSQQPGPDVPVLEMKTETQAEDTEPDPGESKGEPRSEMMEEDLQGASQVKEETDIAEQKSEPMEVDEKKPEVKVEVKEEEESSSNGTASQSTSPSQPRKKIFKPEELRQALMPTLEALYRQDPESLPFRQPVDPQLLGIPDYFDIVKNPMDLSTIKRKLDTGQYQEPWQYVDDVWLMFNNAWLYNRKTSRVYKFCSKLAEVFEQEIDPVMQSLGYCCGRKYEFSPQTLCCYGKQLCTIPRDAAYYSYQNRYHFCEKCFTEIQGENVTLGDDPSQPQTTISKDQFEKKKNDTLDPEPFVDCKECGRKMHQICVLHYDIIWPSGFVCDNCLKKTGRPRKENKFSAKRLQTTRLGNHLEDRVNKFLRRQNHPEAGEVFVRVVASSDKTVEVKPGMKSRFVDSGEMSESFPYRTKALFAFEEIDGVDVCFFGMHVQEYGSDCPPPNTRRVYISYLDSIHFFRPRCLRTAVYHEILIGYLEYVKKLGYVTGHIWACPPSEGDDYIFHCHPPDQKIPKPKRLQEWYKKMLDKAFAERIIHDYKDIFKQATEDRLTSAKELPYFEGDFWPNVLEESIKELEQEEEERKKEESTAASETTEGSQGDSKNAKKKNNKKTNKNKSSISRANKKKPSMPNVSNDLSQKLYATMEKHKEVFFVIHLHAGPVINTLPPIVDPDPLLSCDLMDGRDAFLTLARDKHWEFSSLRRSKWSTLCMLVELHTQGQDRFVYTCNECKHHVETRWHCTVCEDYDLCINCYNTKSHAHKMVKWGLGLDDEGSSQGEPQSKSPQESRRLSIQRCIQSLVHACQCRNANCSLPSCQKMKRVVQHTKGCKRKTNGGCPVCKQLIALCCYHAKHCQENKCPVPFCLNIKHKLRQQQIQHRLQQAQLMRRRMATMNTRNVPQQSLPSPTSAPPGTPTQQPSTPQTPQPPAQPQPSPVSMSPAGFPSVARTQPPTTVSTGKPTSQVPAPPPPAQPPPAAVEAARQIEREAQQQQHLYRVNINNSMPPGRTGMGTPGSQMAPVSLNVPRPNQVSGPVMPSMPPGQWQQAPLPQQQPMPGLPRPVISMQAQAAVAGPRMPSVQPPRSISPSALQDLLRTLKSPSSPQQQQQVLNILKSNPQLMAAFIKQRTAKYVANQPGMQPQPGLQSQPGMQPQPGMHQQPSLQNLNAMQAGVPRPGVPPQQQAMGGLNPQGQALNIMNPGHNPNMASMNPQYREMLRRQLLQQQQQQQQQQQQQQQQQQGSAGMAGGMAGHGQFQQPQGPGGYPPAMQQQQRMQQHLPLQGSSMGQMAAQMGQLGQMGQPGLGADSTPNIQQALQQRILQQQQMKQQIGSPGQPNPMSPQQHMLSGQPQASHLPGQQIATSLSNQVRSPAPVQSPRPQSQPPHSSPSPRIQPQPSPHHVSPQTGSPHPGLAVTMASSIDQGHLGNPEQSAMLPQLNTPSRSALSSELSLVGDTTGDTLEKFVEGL

CREB-binding protein [2] = biological target: T1, CREB-binding protein; test: Binding affinity to CBP (unknown origin) assessed as change in melting temperature at 1 mM by differential scanning fluorimetric method
Procedure, shortened: (§1)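 Differential scanning fluorimetry with bromodomain at 2 μM and ligand at 1 mM. The reported shift in melting temperature is the median of at least nine measurements for each ligand/bromodomain pair.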
Target sequence in this assay (Q92793 2-2442 limits assumed): as above

[3] = biological target: Histone acetyltransferase p300 (Homo sapiens) (UniProt Q09472); test: Binding affinity to EP300 (unknown origin) assessed as change in melting temperature at 1 mM by differential scanning fluorimetric method
Chain of Histone acetyltransferase p300 (Homo sapiens) (Q09472 whole entry): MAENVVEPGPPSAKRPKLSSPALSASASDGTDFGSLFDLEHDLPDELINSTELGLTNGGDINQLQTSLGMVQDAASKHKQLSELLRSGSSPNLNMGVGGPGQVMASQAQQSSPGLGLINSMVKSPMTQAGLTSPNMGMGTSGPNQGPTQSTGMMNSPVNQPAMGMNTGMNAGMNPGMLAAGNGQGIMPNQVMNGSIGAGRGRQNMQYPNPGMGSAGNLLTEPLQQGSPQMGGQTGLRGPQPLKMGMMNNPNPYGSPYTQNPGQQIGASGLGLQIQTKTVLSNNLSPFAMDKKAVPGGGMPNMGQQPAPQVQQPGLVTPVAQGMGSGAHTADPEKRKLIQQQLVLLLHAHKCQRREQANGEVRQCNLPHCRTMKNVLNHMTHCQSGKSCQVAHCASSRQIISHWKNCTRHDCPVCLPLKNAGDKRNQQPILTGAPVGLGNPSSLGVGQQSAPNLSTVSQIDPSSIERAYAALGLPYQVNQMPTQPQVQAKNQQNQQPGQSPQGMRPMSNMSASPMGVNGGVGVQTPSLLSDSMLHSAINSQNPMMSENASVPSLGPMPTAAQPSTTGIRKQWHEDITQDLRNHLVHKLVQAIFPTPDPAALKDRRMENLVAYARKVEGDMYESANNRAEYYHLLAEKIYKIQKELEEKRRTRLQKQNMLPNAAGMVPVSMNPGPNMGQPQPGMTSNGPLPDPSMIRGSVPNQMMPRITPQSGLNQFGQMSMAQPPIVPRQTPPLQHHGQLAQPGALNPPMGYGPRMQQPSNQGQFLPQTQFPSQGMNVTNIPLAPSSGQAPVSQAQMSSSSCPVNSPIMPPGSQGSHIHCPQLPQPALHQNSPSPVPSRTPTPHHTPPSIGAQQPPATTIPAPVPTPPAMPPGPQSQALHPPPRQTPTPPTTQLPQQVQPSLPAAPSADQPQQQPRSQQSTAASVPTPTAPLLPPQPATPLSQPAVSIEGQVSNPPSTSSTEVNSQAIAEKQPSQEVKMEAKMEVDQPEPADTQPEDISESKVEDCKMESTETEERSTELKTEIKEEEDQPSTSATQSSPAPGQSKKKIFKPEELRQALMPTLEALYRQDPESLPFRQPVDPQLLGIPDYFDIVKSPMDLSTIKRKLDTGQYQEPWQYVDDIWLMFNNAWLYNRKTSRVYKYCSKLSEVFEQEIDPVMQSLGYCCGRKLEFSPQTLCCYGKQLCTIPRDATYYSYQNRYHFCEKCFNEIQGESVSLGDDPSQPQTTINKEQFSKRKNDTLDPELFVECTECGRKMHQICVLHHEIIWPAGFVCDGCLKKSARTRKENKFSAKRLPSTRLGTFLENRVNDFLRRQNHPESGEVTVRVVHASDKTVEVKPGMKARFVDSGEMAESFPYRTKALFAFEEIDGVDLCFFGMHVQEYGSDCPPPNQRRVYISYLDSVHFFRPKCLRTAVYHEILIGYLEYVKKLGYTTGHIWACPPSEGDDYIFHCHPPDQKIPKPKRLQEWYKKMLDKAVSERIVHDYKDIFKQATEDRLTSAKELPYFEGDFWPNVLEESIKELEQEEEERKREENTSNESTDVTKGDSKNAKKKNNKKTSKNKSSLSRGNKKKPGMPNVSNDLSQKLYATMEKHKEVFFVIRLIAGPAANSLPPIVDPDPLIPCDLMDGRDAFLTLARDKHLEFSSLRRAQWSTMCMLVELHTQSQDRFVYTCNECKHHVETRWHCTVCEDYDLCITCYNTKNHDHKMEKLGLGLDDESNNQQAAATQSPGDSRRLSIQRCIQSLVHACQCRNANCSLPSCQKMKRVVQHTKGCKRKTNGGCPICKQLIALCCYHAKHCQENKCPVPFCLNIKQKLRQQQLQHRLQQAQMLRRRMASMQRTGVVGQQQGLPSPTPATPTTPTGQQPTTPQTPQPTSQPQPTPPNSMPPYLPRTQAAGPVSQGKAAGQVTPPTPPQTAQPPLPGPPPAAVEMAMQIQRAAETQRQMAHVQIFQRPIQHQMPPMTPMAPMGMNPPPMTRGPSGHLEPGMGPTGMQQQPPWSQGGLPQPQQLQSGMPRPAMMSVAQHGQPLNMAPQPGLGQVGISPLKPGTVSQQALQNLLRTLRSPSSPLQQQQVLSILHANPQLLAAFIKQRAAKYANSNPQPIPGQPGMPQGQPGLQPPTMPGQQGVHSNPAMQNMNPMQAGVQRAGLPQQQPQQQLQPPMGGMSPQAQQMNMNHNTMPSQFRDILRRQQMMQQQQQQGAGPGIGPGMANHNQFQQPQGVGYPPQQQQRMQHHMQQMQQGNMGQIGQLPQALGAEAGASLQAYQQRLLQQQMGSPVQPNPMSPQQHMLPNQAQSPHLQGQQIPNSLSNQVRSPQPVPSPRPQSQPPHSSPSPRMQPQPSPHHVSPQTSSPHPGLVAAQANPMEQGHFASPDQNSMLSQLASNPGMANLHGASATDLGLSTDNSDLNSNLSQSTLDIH
Procedure, shortened: as §1

CREB-binding protein [4] = biological target: T1, CREB-binding protein; test: Inhibition of histone H4 tetraacetylated peptide binding to human CBP by Alphascreen assay
Procedure, shortened: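 AlphaScreen competition with a tetra-acetylated 21-mer histone H4 peptide as the competitor for the CBP bromodomain. IC50 was obtained by curve fitting of 10-point dose responses.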

CREB-binding protein [5] = biological target: T1, CREB-binding protein; test: Binding affinity to partial length human DNA-tagged CBP (R1081 to G1197 residues) expressed in bacterial expression system by qPCR analysis
Procedure, shortened: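 Competition-binding assay using DNA-tagged CBP bromodomain against an undisclosed proprietary ligand, with quantitative PCR read-out. KD was obtained by curve fitting of 12-point dose responses run in duplicate.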

Row | Compound | residual activity (CREB-binding protein [1]) [%] | other results
1 | CS(=O)(=O)NCc1ccc2c(c1)OCO2 | 100 | –
2 | CC(=O)Nc1ccc(SCC#N)cc1 | 74 | –
3 | O=C(O)[C@@H]1CS[C@H](c2ccc(F)cc2)N1 | 94 | –
4 | CC(=O)c1ccc(CC#N)s1 | 56 | –
5 | O=c1[nH]c(=O)n([C@H]2C[C@H](O)[C@H](CO)O2)cc1F | 98 | –
6 | COC(=O)N1CCC(C(=O)O)CC1 | 56 | –
7 | COC(=O)c1ccc(C(C)=O)cc1 | 92 | –
8 | CNC(=O)c1ccc(C(F)(F)F)nc1 | 96 | –
9 | CC(=O)c1ccc(O)c2[nH]c(=O)ccc12 | 93 | –
10 | CC(=O)c1cn(C)c2ccccc12 | 31 | ΔTm (CREB-binding protein [2]): 2.9 °C; ΔTm [3]: 2.6 °C
11 | CNC(=O)c1cc(Br)c[nH]1 | 0.1 | ΔTm (CREB-binding protein [2]): 7.3 °C; ΔTm [3]: 7 °C; IC50 (CREB-binding protein [4]): 40 µM; Kd (CREB-binding protein [5]): 4 µM
12 | CCn1cnc2ccc(C(=O)OC)cc21 | 79 | –
13 | Cc1nc2ccc(NS(C)(=O)=O)cc2o1 | 92 | –
14 | Cn1ncc2c1CCCC2=O | 100 | –
15 | Cc1nnc2ccc(N3CCOCC3)nn12 | 102 | –
16 | Cc1nnsc1Sc1ccccn1 | 92 | –
17 | COc1ccc(-c2c[nH]nc2N)cc1OC | 48 | ΔTm (CREB-binding protein [2]): -0.1 °C; ΔTm [3]: -1.3 °C
18 | COc1cc(C(C)=O)ccc1N | 37 | ΔTm (CREB-binding protein [2]): 2.4 °C; ΔTm [3]: 2.6 °C
19 | CCc1nnc2cccc(Cl)n12 | 85 | –
20 | COC(=O)c1ccc2[nH]c(=O)oc2c1 | 34 | ΔTm (CREB-binding protein [2]): 2.3 °C; ΔTm [3]: 1.4 °C; IC50 (CREB-binding protein [4]): 455 µM; Kd (CREB-binding protein [5]): 85 µM
